Test [1] is described as follows: Inhibitory activity against Hog pancreatic elastase; IA = Inactive at 10e-6. Also on record: species or system Sus scrofa.
Test [2] has as its target T1, Neutrophil elastase (Homo sapiens) (UniProt P08246).
T1 sequence (whole entry): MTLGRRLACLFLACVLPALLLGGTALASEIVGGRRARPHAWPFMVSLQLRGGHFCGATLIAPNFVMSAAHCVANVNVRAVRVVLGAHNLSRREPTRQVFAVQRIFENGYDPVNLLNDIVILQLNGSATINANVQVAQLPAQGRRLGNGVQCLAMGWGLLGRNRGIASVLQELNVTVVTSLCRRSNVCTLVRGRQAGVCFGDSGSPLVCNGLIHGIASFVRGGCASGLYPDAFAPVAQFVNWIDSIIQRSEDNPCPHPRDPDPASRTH
Particulars: 2 uM; call rule not given here.

The target in test [3] is T1, Neutrophil elastase (Homo sapiens). The conditions noted are these: 3 uM.
For test [4] the target is unchanged. The conditions noted are these: 1 uM.
The target is the same in test [5]. The conditions noted are these: 3 uM. The source holds these as a separate data set.
The target in test [6] is T2, Neutrophil elastase (Homo sapiens, UniProt P08246).
T2 sequence (P08246 whole entry): T1 sequence (whole entry)
The test is described as follows: Inhibitory activity against human leukocyte elastase at 10e-7 M.

The target of test [7] is T1, Neutrophil elastase (Homo sapiens). The conditions noted are these: 3 uM. This is another data set of the same source.
The nature of test [8]: Inhibitory activity against pancreatic elastase; IA = Inactive at 10e-6.
The target in test [9] is T1, Neutrophil elastase (Homo sapiens). Particulars: 1 uM. The source holds these as a separate data set.
Test [10] has the same target. Particulars: 2 uM. The source holds these as a separate data set.
The target is the same in test [11]. Particulars: 2 uM. This is another data set of the same source.
Test [12] has the same target. Particulars: 1 uM. The source holds these as a separate data set.
Test [13] addresses T2, Neutrophil elastase. The test is described as follows: Binding affinity towards human leukocyte elastase at 10e-8 M. An outline of the steps: (§1)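 HLE activity followed as rise in absorbance at 410 nm from nitroanilide release; substrate (methoxysuccinyl)Ala-Ala-Pro-Val nitroanilide at 10⁻⁴ M. Run in 0.2 M Tris, pH 8.0, 30 °C. Inhibitors and substrate dissolved in DMSO, which made up 10% of the final medium. Enzyme titrated to give 0.12 OD unit/min per 10 mm path.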

Test [14] addresses T1, Neutrophil elastase (Homo sapiens). Kind of test: Inhibitory activity against [14C]elastin hydrolysis at 1 uM concentration and 3h. An outline of the steps:
(§2)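 Elastase digestion of [¹⁴C]elastin, quantitated by radiolabel release (method of Bielefeld et al.). Substrate, inhibitor and elastase were all present for the whole run, and % inhibition was read at 1, 2 and 3 h.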

For test [15] the target is unchanged. Kind of test: Inhibitory activity against [14C]elastin hydrolysis at 4 uM concentration and 3h. A digest of the protocol:
as §2

A short description of test [16]: Inhibitory activity against pancreatic elastase; A = Inactive at 10e-5 M.
Test [17] concerns the target T1, Neutrophil elastase (Homo sapiens). The test is described as follows: Inhibitory activity against [14C]elastin hydrolysis at 2 uM concentration and 1h. An outline of the steps:
as §2

Test [18] has the same target. The test is described as follows: Inhibitory activity against [14C]elastin hydrolysis at 4 uM concentration and 2 hr. An outline of the steps: as §2
Test [19] can be described thus: Inhibitory activity against Hog pancreatic elastase; A = Inactive at 10e-5 M. Set-up: species or system Sus scrofa.
The target of test [20] is T1, Neutrophil elastase (Homo sapiens). Kind of test: Inhibitory activity against [14C]elastin hydrolysis at 4 uM concentration and 1h. A digest of the protocol: as §2
Test [21] has the same target. The test is described as follows: Inhibitory activity against [14C]elastin hydrolysis at 1 uM concentration and 1h. A digest of the protocol: as §2
Test [22] shares this target. Kind of test: Inhibitory activity against [14C]-Elastin hydrolysis at 2 uM concentration and 3h. An outline of the steps: as §2
Test [23] shares this target. The test is described as follows: Inhibitory activity against [14C]elastin hydrolysis at 1 uM concentration and 2 hr. An outline of the steps: as §2
Test [24] deals with T2, Neutrophil elastase. Kind of test: Inhibitory activity against human leukocyte elastase at 10e-8 M.
Test [25] deals with T1, Neutrophil elastase (Homo sapiens). The test is described as follows: Inhibitory activity against [14C]-Elastin hydrolysis at 2 uM concentration and 2 hr. An outline of the steps: as §2
For test [26], the target named is T2, Neutrophil elastase. The test is described as follows: Binding affinity towards human leukocyte elastase at 10e-7 M.
The nature of test [27]: Inhibitory activity against pancreatic elastase; IA = Inactive at 10e-5 M.
Test [28] is described as follows: Inhibitory activity against Hog pancreatic elastase IA = Inactive at 10e-5 M. Set-up: species or system Sus scrofa.
The target in test [29] is T1, Neutrophil elastase (Homo sapiens). The test is described as follows: Inhibitory activity against [14C]elastin hydrolysis at 0.5 uM concentration and 1h. An outline of the steps:
as §2

The target is the same in test [30]. Kind of test: Inhibitory activity against [14C]-Elastin hydrolysis at 0.5 uM concentration and 2 hr. An outline of the steps: as §2
Test [31] has the same target. The test is described as follows: Inhibitory activity against [14C]elastin hydrolysis at 0.5 uM concentration and 3h. An outline of the steps:
as §2

The nature of test [32]: Inhibitory activity against Hog pancreatic elastase; IA = Inactive at 1e-5M. Set-up: species or system Sus scrofa.
A short description of test [33]: Inhibitory activity against pancreatic elastase; IA = Inactive at 1e-5M.
Test [34] addresses T2, Neutrophil elastase. The test is described as follows: Inhibitory activity against human leukocyte elastase;IA = Inactive at 10e-4 M. An outline of the steps: as §1

Drawing on ChEMBL document CHEMBL1124104, “(Acyloxy)benzophenones and (acyloxy)-4-pyrones. A new class of inhibitors of human neutrophil elastase” (J Med Chem, 1988), this text covers IC50, inhibition and Ki for five molecules.

Regarding `CC(C)(C)C(=O)Oc1ccc(C(=O)c2ccc(OC(=O)C(C)(C)C)cc2)cc1`, the IC50 result in test [1] is “Not Active”; at Neutrophil elastase [6], 120 nM; in [8] it was “Not Active”. For the same molecule, the inhibition is 42% in test [2]; 77% in [3]; 15% in test [4]; 67% in [5]; 77% in test [7]; 28% in test [9]. Moreover, the values for the inhibition in [10], in [11] and in [12] were 46%, 62% and 34%, respectively. This molecule also gave a Ki on Neutrophil elastase [13] of 71 nM.
On to `CC(C)(C)C(=O)Oc1ccc(C(=O)OCc2cc(=O)c(OC(=O)C(C)(C)C)co2)c(OC(=O)C(C)(C)C)c1`, for which the inhibition in test [14] was -1%; in test [15], 54%; in test [17] it was 36%; in test [18], 80%; in test [20], 93%; in test [21] it was 25%. For the same molecule, the inhibition in test [22] was 1%; in [23], 5%; in test [25], 16%. The concentration for half-maximal inhibition (IC50) entry in test [16] is “Not Active”; in [19], “Not Active”; on Neutrophil elastase [24] it was 27 nM. At Neutrophil elastase [26], this molecule gave an inhibitory constant (Ki) of 70 nM.
In the case of `CC(C)(C)C(=O)Oc1ccc(C(=O)c2ccc(OC(=O)C(C)(C)C)cc2OC(=O)C(C)(C)C)c(OC(=O)C(C)(C)C)c1`, the IC50 result in test [27] was “Not Active”; in [28], “Not Active”; against Neutrophil elastase [24], 27 nM. The inhibition in test [14] stood at 59%; in test [29], 38%; in test [17] it was 81%; in test [21] it was 62%; in [22] it was 82%; in test [23], 72%. Further, the inhibition in test [25] was 85%; in [30], 38%; in test [31], 21%. Further, at Neutrophil elastase [13], the affinity, expressed as Ki, was 68 nM.
In the case of `CC(C)(C)C(=O)Oc1ccc(C(=O)c2ccccc2)cc1`, the half-maximal inhibitory concentration (IC50) entry in test [32] and in [33] was “Not Active” in each case.
For the molecule `CC(C)(C)C(=O)Oc1coc(CO)cc1=O`, the IC50 result at Neutrophil elastase [34] is reported as “Not Active”.
